How the values were obtained:
[1] = Plasma concentration in db/db mouse at 1 mg/kg, iv after 240 mins; format: ADME, organism-based; parameters: dose 1 mg/kg, route intravenous; details: read-out: Drug uptake
Method in brief: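 Single dose to mice, 5 mg/kg po or 1 mg/kg iv. Plasma was sampled at 5, 10, 30, 90 and 240 min. Only parent compound was measured, in ng/mL.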

Liver [2] = assay: Drug level in db/db mouse liver measured metabolites as glucuronide at 1 mg/kg, iv after 240 mins; format: ADME, organism-based; parameters: dose 1 mg/kg, route intravenous; details: in vivo, 4 h
Method in brief: (§1)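 Mice got a single dose, 5 mg/kg po or 1 mg/kg iv. Liver and bile were sampled 240 min after dosing. Parent carboxylic acid, its acyl-glucuronide and its taurine amide were quantified separately, in ng/mL. Glucuronide identity was confirmed by glucuronidase digestion of bile or bile extracts, which regenerated the parent.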

Mus musculus = assay: Reduction in total plasma cholesterol level in db/db mouse at 1 mg/kg bid after 12 days; format: functional
Method in brief: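 C57BL/KSK-mLep^db/mLep^db mice were dosed orally at 1, 5 and 25 mg/kg b.i.d. for 12 days. Total plasma triglycerides and total plasma cholesterol were measured, with cholesterol reported as mg/dl. Significance was given at p<0.05, <0.01 and <0.001 levels.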

Liver [3] = assay: Drug level in db/db mouse liver measured metabolites as taurine amide at 1 mg/kg, iv after 240 mins; format: ADME, organism-based; parameters: dose 1 mg/kg, route intravenous; details: in vivo, 4 h; method in brief: as §1

| concentration at 4 h [1] | Drug uptake (Liver [2]) | Drug uptake (Liver [3]) | Compound | Activity (Mus musculus) |
| --- | --- | --- | --- | --- |
| 94 ng/mL | 17 ng/mL |  | CN(Cc1ccc(C(=O)O)cc1)c1ccc(OCc2c(-c3c(Cl)cccc3Cl)noc2C2CC2)nc1C(F)(F)F | 97.2 mg/dL |
|  |  | 134 ng/mL | CC(C)c1onc(-c2c(Cl)cccc2Cl)c1COc1ccc(N(C)Cc2ccc(C(=O)O)cc2)c(C(F)(F)F)n1 |  |

Source: ChEMBL document CHEMBL1208782, “Synthesis and pharmacological validation of a novel series of non-steroidal FXR agonists” (Bioorg Med Chem Lett, 2010)
